Assay [1] deals with T1, Bcl-2-related protein A1 (Homo sapiens, UniProt Q16548).
T1 sequence (Q16548 whole entry): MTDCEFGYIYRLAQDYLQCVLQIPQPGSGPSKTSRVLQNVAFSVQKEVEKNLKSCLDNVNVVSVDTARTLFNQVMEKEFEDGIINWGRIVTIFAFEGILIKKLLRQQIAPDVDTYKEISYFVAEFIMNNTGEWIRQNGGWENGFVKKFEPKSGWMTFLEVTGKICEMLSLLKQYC
The assay can be described thus: Inhibition of N-terminal FITC BH3 peptide binding to GST-tagged Bfl1 by time resolved-FRET assay. The method, boiled down: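 10-point 2-fold dilution series in 10% final DMSO, in duplicate wells. FITC-Bid (5.6 nM) plus Tb-antibody (2.5 nM) was then added and incubated 4 h at room temperature. TR-FRET read at ex 340 nm, signal taken as the 520/490 nm emission ratio.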

The target in assay [2] is T1, Bcl-2-related protein A1. The assay can be described thus: Inhibition of N-terminal FITC BH3 peptide binding to GST-tagged Bfl1 by fluorescence polarization assay. The essentials:
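Then FITC-Bid BH3 peptide (5.6 nM working solution) was added and incubated 4 h at room temperature. Ten concentrations in 10% DMSO. Fluorescence polarization read at ex 485/em 530 nm. IC50 from sigmoidal dose-response non-linear regression.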

Bounds are passed on as bounds.

Turning to `CN1CCN(c2cc(O)n(-c3ccc(Cl)c(Cl)c3)c2O)CC1` [1-(3,4-dichlorophenyl)-3-(4-methylpiperazin-1-yl)pyrrolidine-2,5-dione], the IC50 at Bcl-2-related protein A1 [1] and at Bcl-2-related protein A1 [2] was above 10 µM throughout.

Consider `Oc1c(Cl)c(N=Cc2ccccc2)c(O)n1-c1ccc(Cl)c(Cl)c1` [MLS-0067125.0001], for which the IC50 on Bcl-2-related protein A1 [1] and on Bcl-2-related protein A1 [2] was above 50 µM in each case.

The record behind these values is BindingDB's records for doi:10.1016/j.bmcl.2010.09.046 (Human Biomolecular Research Institute, 2010).
